Laboratory results as given in ChEMBL document CHEMBL1765020, “Synthesis and structure-affinity relationships of novel dibenzylideneacetone derivatives as probes for β-amyloid plaques” (J Med Chem, 2011).
pKi: −log10 of the molar value. The source made the active and inactive calls. The calls are words filed in the database; no cut-off is given here.

What was measured:
[1] = molecular target: Amyloid-beta precursor protein (Homo sapiens) (UniProt P05067); assay: Binding affinity to amyloid beta (1 to 42) aggregate in cortex of Alzheimer disease patient brain by immunohistochemical staining using amyloid beta antibody BC05; conditions: tested as the 125I-labelled form
Amyloid-beta precursor protein (Homo sapiens), sequence (P05067 whole entry): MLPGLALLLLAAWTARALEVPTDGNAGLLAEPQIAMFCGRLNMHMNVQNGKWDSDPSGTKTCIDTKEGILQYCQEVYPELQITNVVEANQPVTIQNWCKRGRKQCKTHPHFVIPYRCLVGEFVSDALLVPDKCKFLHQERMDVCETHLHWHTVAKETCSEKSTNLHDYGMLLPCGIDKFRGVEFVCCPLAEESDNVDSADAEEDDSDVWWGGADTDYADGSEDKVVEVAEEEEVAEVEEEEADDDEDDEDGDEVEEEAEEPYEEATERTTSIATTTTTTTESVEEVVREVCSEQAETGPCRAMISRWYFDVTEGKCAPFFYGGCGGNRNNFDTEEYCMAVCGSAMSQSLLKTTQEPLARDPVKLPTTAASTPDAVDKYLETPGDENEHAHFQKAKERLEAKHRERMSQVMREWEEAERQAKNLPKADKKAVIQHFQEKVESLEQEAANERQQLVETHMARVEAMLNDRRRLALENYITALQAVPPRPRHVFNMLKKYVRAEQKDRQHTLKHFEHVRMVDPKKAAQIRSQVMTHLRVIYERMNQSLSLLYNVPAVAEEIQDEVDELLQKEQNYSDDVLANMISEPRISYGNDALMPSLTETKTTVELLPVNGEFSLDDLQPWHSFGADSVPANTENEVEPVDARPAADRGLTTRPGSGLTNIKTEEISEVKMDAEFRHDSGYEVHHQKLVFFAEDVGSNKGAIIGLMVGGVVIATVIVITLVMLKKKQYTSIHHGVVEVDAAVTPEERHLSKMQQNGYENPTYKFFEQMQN
How it was run: (§1)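 Plaque presence and location in the AD patient temporal-lobe sections were confirmed by immunohistochemistry with monoclonal anti-Aβ1-42 antibody BC05.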

[2] = molecular target: Amyloid-beta precursor protein (Homo sapiens) (UniProt P05067); assay: Binding affinity to amyloid beta (1 to 42) aggregate in white matter of Alzheimer disease patient brain by autoradiography; assay type: tissue-based; conditions: tested as the 125I-labelled form
How it was run: (§2)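 Human postmortem temporal-lobe paraffin sections were used: AD patient and normal control (person). They were deparaffinized (xylene, graded ethanol), held 30 min in PBS 0.2 M pH 7.4, incubated 1 h at room temperature with radiotracer (5 μCi/100 μL), washed 3 min in 40% ethanol, rinsed, dried and exposed to an imaging plate overnight.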

[3] = molecular target: Amyloid-beta precursor protein (Homo sapiens) (UniProt P05067); assay: Binding affinity to amyloid beta (1 to 42) aggregate in white matter of Alzheimer disease patient brain by immunohistochemical staining using amyloid beta antibody BC05; assay type: tissue-based; conditions: tested as the 125I-labelled form; how it was run: as §1
[4] = Displacement of [125I]IMPY from amyloid beta (1 to 42) aggregate after 2 hrs by gamma counting
How it was run: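 Competition binding in 1 mL PBS (0.2 M, pH 7.4). Aggregated Aβ1-42 fibrils (60 nM final) with [125I]IMPY and inhibitor at 10^-5 to 10^-10 M, added in ethanol. Nonspecific binding was defined with 1 μM IMPY. Incubated 2 h at 37 °C with shaking, then vacuum-filtered through glass fibre filters and the bound fraction gamma-counted. IC50 was converted to Ki by Cheng-Prusoff; triplicate, mean ± SD.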

[5] = molecular target: Amyloid-beta precursor protein (Homo sapiens) (UniProt P05067); assay: Binding affinity to amyloid beta (1 to 42) aggregate in cortex of Alzheimer disease patient brain by autoradiography; conditions: tested as the 125I-labelled form; how it was run: as §2

Activity [1]: Active
Activity [2]: Active
Activity [3]: Active
pKi [4]: 8.55
Activity [5]: Active
SMILES: CNc1ccc(/C=C/C(=O)/C=C/c2ccc(I)cc2)cc1
